≈ marks a conversion by molar mass, not a printed value. Square brackets hold non-standard residues; d marks the D form. Peptide text beside a SMILES is read from it. Gly(Nα-4-Cl-benzyl) = O=C(O)CNCc1ccc(Cl)cc1; Gly(N-(CH2)6NH2) = NCCCCCCNCC(=O)O; Gly(N-2-aminoethyl) = NCCNCC(=O)O; Nspe = C[C@H](NCC(=O)O)c1ccccc1; NhArg = N=C(N)NCCCCNCC(=O)O; NPentylGly = CCCCCNCC(=O)O; Nphe = O=C(O)CNCc1ccccc1; Nlys = NCCCCNCC(=O)O
Tests used:
Escherichia coli = assay: Antibacterial activity against Escherichia coli K-12 W3110 ATCC 27325 incubated for 16 hrs under shaking condition; type: functional; details: K-12 substr. W3110 ATCC 27325, 16 h
Procedure, shortened: (§1)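 Broth microdilution (Andrews method) in Iso-sensitest broth. Overnight cultures are adjusted to A650 0.07 (0.5 McFarland) and diluted ten-fold. Compounds come from 5 mM DMSO stocks, 2-fold serially diluted, final 2–100 μM in a 1:1 inoculum:compound mix. Incubation is 37 °C for 16 h with shaking. MIC is the lowest concentration giving complete growth inhibition, read by absorbance; triplicate.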

[1] = Cytotoxicity against human HaCaT cells assessed as reduction in cell viability pretreated for 1 hr followed by DMEM addition measured after 24 hrs by alamar blue assay; type: cell-based; details: read-out: ED50
Procedure, shortened: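 HaCaT keratinocytes are grown in DMEM high glucose with 10% FBS and 1% P/S and seeded at 2x10^4 cells/well 24 h before treatment. Compound dilution series run 2–100 µM (5 mM DMSO stocks) in 50 µL for 1 h, then medium is added for 24 h at 37 °C, 5% CO2. alamarBlue is read after 1 h (Ex 540/Em 620). Triplicate, ≥2 occasions; ED50 from dose-response; amphotericin B positive control.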

[2] = Cytotoxicity against human HepG2 cells assessed as reduction in cell viability pretreated for 1 hr followed by DMEM addition measured after 24 hrs by alamar blue assay; type: cell-based; details: read-out: ED50
Procedure, shortened: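 HepG2 cells are kept in DMEM high glucose with 10% heat-inactivated FBS and 1% P/S at 37 °C, 5% CO2, and seeded at 2x10^4 cells/well one day ahead. They are exposed to compounds (100 to 3 µM, from 5 mM DMSO stocks) in 50 µL for 1 h. Medium is then added and cells incubated 24 h. alamarBlue is read after 2 h (Ex 560/Em 600). Triplicate on ≥2 occasions; ED50 from dose-response; DMSO negative control.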

Pseudomonas aeruginosa = assay: Antibacterial activity against Pseudomonas aeruginosa PAO1 ATCC 15692 incubated for 16 hrs under shaking condition; type: functional; details: PAO1 ATCC 15692, 16 h; procedure, shortened: as §1
Staphylococcus aureus = assay: Antibacterial activity against Staphylococcus aureus 3R7089 strain Oxford/ATCC 9144 incubated for 16 hrs under shaking condition; type: functional; details: 3R7089 strain Oxford/ATCC 9144, 16 h; procedure, shortened: as §1
[3] = test system: Staphylococcus epidermidis; assay: Antibacterial activity against Staphylococcus epidermidis clinical isolate incubated for 16 hrs under shaking condition; type: functional; procedure, shortened: as §1
[4] = Selectivity index, ratio of ED50 for human HaCaT cells to MIC for Staphylococcus aureus 3R7089 strain Oxford/ATCC 9144; type: toxicity; details: read-out: Selectivity Index
[5] = Selectivity index, ratio of ED50 for human HaCaT cells to MIC for Staphylococcus epidermidis clinical isolate; type: toxicity; details: read-out: Selectivity Index
[6] = Selectivity index, ratio of ED50 for human HepG2 cells to MIC for Staphylococcus aureus 3R7089 strain Oxford/ATCC 9144; type: toxicity; details: read-out: Selectivity Index
[7] = Selectivity index, ratio of ED50 for human HepG2 cells to MIC for Staphylococcus epidermidis clinical isolate; type: toxicity; details: read-out: Selectivity Index
[8] = Selectivity index, ratio of ED50 for human HaCaT cells to MIC for Escherichia coli K-12 W3110 ATCC 27325; type: toxicity; details: read-out: Selectivity Index
[9] = Selectivity index, ratio of ED50 for human HaCaT cells to MIC for Pseudomonas aeruginosa PAO1 ATCC 15692; type: toxicity; details: read-out: Selectivity Index
[10] = Selectivity index, ratio of ED50 for human HepG2 cells to MIC for Escherichia coli K-12 W3110 ATCC 27325; type: toxicity; details: read-out: Selectivity Index
[11] = Selectivity index, ratio of ED50 for human HepG2 cells to MIC for Pseudomonas aeruginosa PAO1 ATCC 15692; type: toxicity; details: read-out: Selectivity Index

Structure (SMILES) | MIC (Escherichia coli) [µM] | CC50 at 24 h [1] [µM] | CC50 at 24 h [2] [µM] | MIC (Pseudomonas aeruginosa) [µM] | MIC (Staphylococcus aureus) [µM] | MIC [3] [µM] | selectivity ratio [4] | selectivity ratio [5] | selectivity ratio [6] | selectivity ratio [7] | selectivity ratio [8] | selectivity ratio [9] | selectivity ratio [10] | selectivity ratio [11]
CCCCCN(CC(=O)N(CC(=O)N(CC(=O)N(CCCCN)CC(=O)N(CC(=O)N(CC(N)=O)[C@@H](C)c1ccccc1)[C@@H](C)c1ccccc1)C(C)c1ccccc1)[C@@H](C)c1ccccc1)C(=O)CN(C(=O)CN(C(=O)CN(CCCCN)C(=O)CN(C(=O)CN(C(=O)CNCCCCN)[C@@H](C)c1ccccc1)C(C)c1ccccc1)[C@@H](C)c1ccccc1)C(C)c1ccccc1 (single isomer, unassigned) | > 100 | 20 | 22 | > 100 | 6 (≈ 10.9 µg/mL) | 2 (≈ 3.64 µg/mL) | 3 | 10 | 4 | 11 |  |  |  | 
COc1ccc(CN(CC(N)=O)C(=O)CN(Cc2ccc(OC)cc2)C(=O)CN(CCCCN)C(=O)CN(Cc2ccc(OC)cc2)C(=O)CN(Cc2ccc(OC)cc2)C(=O)CN(CCCCN)C(=O)CN(Cc2ccc(OC)cc2)C(=O)CN(Cc2ccc(OC)cc2)C(=O)CN(CCCCN)C(=O)CN(Cc2ccc(OC)cc2)C(=O)CN(Cc2ccc(OC)cc2)C(=O)CNCCCCN)cc1 | > 100 |  | > 100 | > 100 |  |  | 14 | 21 | 33 | 50 | 0 | 0 | 1 | 1
C[C@@H](c1ccccc1)N(CC(N)=O)C(=O)CN(C(=O)CN(CCCCN)C(=O)CN(C(=O)CN(C(=O)CNCCCCN)[C@@H](C)c1ccccc1)[C@@H](C)c1ccccc1)[C@@H](C)c1ccccc1 (H-[Nlys][Nspe][Nspe][Nlys][Nspe][Nspe]-NH2) | > 100 | > 100 | > 100 | > 100 | > 100 |  | 1 | 4 | 1 | 4 | 1 | 1 | 1 | 1
NCCNCC(=O)N(CC(=O)N(CC(=O)N(CCN)CC(=O)N(CC(=O)N(CC(=O)N(CCN)CC(=O)N(CC(=O)N(CC(N)=O)Cc1ccccc1)Cc1ccccc1)Cc1ccccc1)Cc1ccccc1)Cc1ccccc1)Cc1ccccc1 (H-[Gly(N-2-aminoethyl)][Nphe][Nphe][Gly(N-2-aminoethyl)][Nphe][Nphe][Gly(N-2-aminoethyl)][Nphe][Nphe]-NH2) | > 100 | > 100 | > 100 | > 100 |  | > 100 | 8 | 1 | 8 | 1 | 1 | 1 | 1 | 1
NCCCCNCC(=O)N(CC(=O)N(CC(=O)N(CCCCN)CC(=O)N(CC(=O)N(CC(=O)N(CCCCN)CC(=O)N(CC(=O)N(CC(=O)N(CCCCN)CC(=O)N(CC(=O)N(CC(N)=O)Cc1ccc(Cl)cc1)Cc1ccc(Cl)cc1)Cc1ccc(Cl)cc1)Cc1ccc(Cl)cc1)Cc1ccc(Cl)cc1)Cc1ccc(Cl)cc1)Cc1ccc(Cl)cc1)Cc1ccc(Cl)cc1 (H-[Nlys][Gly(Nα-4-Cl-benzyl)][Gly(Nα-4-Cl-benzyl)][Nlys][Gly(Nα-4-Cl-benzyl)][Gly(Nα-4-Cl-benzyl)][Nlys][Gly(Nα-4-Cl-benzyl)][Gly(Nα-4-Cl-benzyl)][Nlys][Gly(Nα-4-Cl-benzyl)][Gly(Nα-4-Cl-benzyl)]-NH2) | > 100 |  |  | > 100 |  |  | 1 | 3 | 1 | 4 |  |  |  | 
CCCCCNCC(=O)N(CC(=O)N(CC(=O)N(CCCCN)CC(=O)N(CC(=O)N(CC(=O)N(CCCCN)CC(=O)N(CC(=O)N(CC(=O)N(CCCCN)CC(=O)N(CC(=O)N(CC(N)=O)[C@@H](C)c1ccccc1)[C@@H](C)c1ccccc1)C(C)c1ccccc1)[C@@H](C)c1ccccc1)[C@@H](C)c1ccccc1)[C@@H](C)c1ccccc1)C(C)c1ccccc1)[C@@H](C)c1ccccc1 (single isomer, unassigned) | 50 (≈ 90.9 µg/mL) | 12 | 15 |  | 2 (≈ 3.64 µg/mL) |  | 6 | 6 | 8 | 8 |  |  |  | 
CCCCCNCC(=O)N(CC(=O)N(CC(=O)N(CCCCNC(=N)N)CC(=O)N(CC(=O)N(CC(=O)N(CCCCC)CC(=O)N(CC(=O)N(CC(=O)N(CCCCNC(=N)N)CC(=O)N(CC(=O)N(CC(N)=O)[C@@H](C)c1ccccc1)[C@@H](C)c1ccccc1)[C@@H](C)c1ccccc1)[C@@H](C)c1ccccc1)[C@@H](C)c1ccccc1)[C@@H](C)c1ccccc1)[C@@H](C)c1ccccc1)[C@@H](C)c1ccccc1 (H-[NPentylGly][Nspe][Nspe][NhArg][Nspe][Nspe][NPentylGly][Nspe][Nspe][NhArg][Nspe][Nspe]-NH2) | > 100 |  |  | > 100 |  |  | 10 | 5 | 8 | 4 |  |  |  | 
C[C@@H](c1ccccc1)N(CC(N)=O)C(=O)CN(C(=O)CN(CCN)C(=O)CN(C(=O)CN(C(=O)CN(CCN)C(=O)CN(C(=O)CN(C(=O)CN(CCN)C(=O)CN(C(=O)CN(C(=O)CNCCN)[C@@H](C)c1ccccc1)[C@@H](C)c1ccccc1)[C@@H](C)c1ccccc1)[C@@H](C)c1ccccc1)[C@@H](C)c1ccccc1)[C@@H](C)c1ccccc1)[C@@H](C)c1ccccc1 (H-[Gly(N-2-aminoethyl)][Nspe][Nspe][Gly(N-2-aminoethyl)][Nspe][Nspe][Gly(N-2-aminoethyl)][Nspe][Nspe][Gly(N-2-aminoethyl)][Nspe][Nspe]-NH2) | > 100 |  |  |  |  |  | 13 | 13 | 21 | 21 |  | 1 |  | 1
NCCCCCCNCC(=O)N(CC(=O)N(CC(=O)N(CCCCCCN)CC(=O)N(CC(=O)N(CC(N)=O)Cc1ccccc1)Cc1ccccc1)Cc1ccccc1)Cc1ccccc1 (H-[Gly(N-(CH2)6NH2)][Nphe][Nphe][Gly(N-(CH2)6NH2)][Nphe][Nphe]-NH2) |  | > 100 | > 100 | > 100 | > 100 | > 100 | 1 | 1 | 1 | 1 | 1 | 1 | 1 | 1
NCCCCCCNCC(=O)N(CC(=O)N(CC(=O)N(CCCCCCN)CC(=O)N(CC(=O)N(CC(=O)N(CCCCCCN)CC(=O)N(CC(=O)N(CC(N)=O)Cc1ccccc1)Cc1ccccc1)Cc1ccccc1)Cc1ccccc1)Cc1ccccc1)Cc1ccccc1 (H-[Gly(N-(CH2)6NH2)][Nphe][Nphe][Gly(N-(CH2)6NH2)][Nphe][Nphe][Gly(N-(CH2)6NH2)][Nphe][Nphe]-NH2) |  | > 100 | > 100 | > 100 | 6 (≈ 8.21 µg/mL) | 3 (≈ 4.11 µg/mL) | 17 | 33 | 17 | 33 | 2 | 1 | 2 | 1
